# The source made the active and inactive calls. No cut-off for these calls is given here.
# Legend:
# [1] = target: Vascular endothelial growth factor receptor 2 (Homo sapiens) (UniProt P35968); assay: Inhibition of human KDR using […] as substrate at 1 uM measured after 20 mins at 30 degC by liquid scintillation counting method in presence of [gamma-32P]-ATP
# [2] = target: Fibroblast growth factor receptor 1 (Homo sapiens) (UniProt P11362); assay: Inhibition of human FGFR1 using myelin basic protein as substrate at 1 uM measured after 20 mins at 30 degC by liquid scintillation counting method in presence of [gamma-32P]-ATP
# [3] = target: Tyrosine-protein kinase ABL1 (Homo sapiens) (UniProt P00519); assay: Inhibition of human Abl1 using myelin basic protein as substrate at 1 uM measured after 20 mins at 30 degC by liquid scintillation counting method in presence of [gamma-32P]-ATP
# [4] = target: Proto-oncogene tyrosine-protein kinase Src (Homo sapiens) (UniProt P12931); assay: Inhibition of human Src using myelin basic protein as substrate at 1 uM measured after 20 mins at 30 degC by liquid scintillation counting method in presence of [gamma-32P]-ATP
# [5] = target: Platelet-derived growth factor receptor beta (Homo sapiens) (UniProt P09619); assay: Inhibition of human PDGFR-beta at 1 uM measured after 20 mins at 30 degC by liquid scintillation counting method in presence of [gamma-32P]-ATP
# [6] = target: Serine/threonine-protein kinase mTOR (Homo sapiens) (UniProt P42345); assay: Inhibition of human mTOR using PHAS-1 as substrate at 1 uM measured after 20 mins at 30 degC by liquid scintillation counting method in presence of [gamma-32P]-ATP
# [7] = organism: Homo sapiens; assay: Inhibition of human PI3K using phosphatidylinositol 4,5-diphosphate as substrate at 1 uM measured after 20 mins at 30 degC by liquid scintillation counting method in presence of [gamma-32P]-ATP
# [8] = Reduction of COL1A1 mRNA expression in healthy human HSC cells at 1 uM by RT-PCR analysis; type: functional, cell-based
# How it was run: (§1)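 HSCs or ISEMFs were treated with compound for 24 h. Total RNA was extracted and DNase I-treated, then used for quantitative PCR of the target transcript. Values were normalized to 18S rRNA and relative change was calculated by the ΔΔCT method. Triplicate per isolated cell batch.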
# [9] = Reduction of COL1A1 mRNA expression in crohn's disease patient isolated ISEMF at 1 uM by RT-PCR analysis; type: functional; settings: Homo sapiens; how it was run: as §1
# [10] = Reduction of COL1A1 mRNA expression in healthy human ISEMF at 1 uM by RT-PCR analysis; type: functional; how it was run: as §1
# [11] = Reduction of FN1 mRNA expression in human HSC cells at 1 uM by RT-PCR analysis; type: functional, cell-based; how it was run: as §1
# [12] = Reduction of FN1 mRNA expression in healthy human ISEMF at 1 uM by RT-PCR analysis; type: functional; how it was run: as §1
# [13] = Reduction of FN1 mRNA expression in crohn's disease patient isolated ISEMF at 1 uM by RT-PCR analysis; type: functional; settings: Homo sapiens; how it was run: as §1
# [14] = Reduction of TIMP1 mRNA expression in human HSC cells at 1 uM by RT-PCR analysis; type: functional, cell-based; how it was run: as §1
# [15] = Reduction of TIMP1 mRNA expression in healthy human ISEMF at 1 uM by RT-PCR analysis; type: functional; how it was run: as §1
# [16] = Reduction of TIMP1 mRNA expression in crohn's disease patient isolated ISEMF at 1 uM by RT-PCR analysis; type: functional; settings: Homo sapiens; how it was run: as §1
# [17] = Cytotoxicity against human HSC cells assessed as cell viability at 1 uM after 72 hrs by MTT assay; type: cell-based
# How it was run: (§2)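 MTT viability in primary human HSCs or ISEMFs seeded at 2 × 10³ cells/well. Cells were exposed to compound for 72 h, then to MTT 0.50 mg/ml for 4 h. Viability is expressed as % of the respective untreated cells. Triplicate per isolated cell batch.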
# [18] = Cytotoxicity against healthy human ISEMF assessed as cell viability at 1 uM after 72 hrs by MTT assay; how it was run: as §2
# [19] = Cytotoxicity against crohn's disease patient isolated ISEMF assessed as cell viability at 1 uM after 72 hrs by MTT assay; settings: human; how it was run: as §2
# [20] = tested on: HSC; assay: Antiproliferative activity against VEGF induced human HSC cells at 1 uM after 72 hrs by carboxyfluorescein diacetate succinimidyl ester dye-based FACS flow cytometric method; type: functional, cell-based
# How it was run: (§3)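 Primary human HSCs (from collagenase/pronase digests of non-pathological liver, Percoll gradient) or ISEMFs (from collagenase-digested gut biopsies, CD90-checked) were CFSE-loaded for 10 min at 37 °C in PBS with 0.1% BSA. Loading was quenched with 5 volumes of ice-cold medium. After 16 h, cells were washed and given compound plus 1 ng/ml VEGF for 72 h. Read-out was dye partitioning by flow cytometry, as % CFSE-positive cells. Duplicate per cell batch; mean ± SE.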
# [21] = organism: Homo sapiens; assay: Antiproliferative activity against VEGF induced healthy human ISEMF at 1 uM after 72 hrs by carboxyfluorescein diacetate succinimidyl ester dye-based FACS flow cytometric method; type: functional; how it was run: as §3
# [22] = organism: Homo sapiens; assay: Antiproliferative activity against VEGF induced crohn's disease patient isolated ISEMF at 1 uM after 72 hrs by carboxyfluorescein diacetate succinimidyl ester dye-based FACS flow cytometric method; type: functional; how it was run: as §3
# [23] = target: T1, MAP kinase p38 (Homo sapiens) (UniProt O15264+Q15759+Q16539+P53778); assay: Inhibition of p38 MAPK phosphorylation in human HSC cells at 1 uM after 4 hrs by western blotting analysis; type: cell-based
# How it was run: (§4)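 Primary human cells were treated with compound for 4 h. Lysates were made in RIPA buffer with phosphatase and protease inhibitors and cleared by centrifugation. Proteins were run on 10% SDS-PAGE and blotted to nitrocellulose. Blots were probed for phospho-p38 MAPK with an HRP secondary and ECL detection, then reprobed for total p38 MAPK as loading control. Duplicate experiments.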
# [24] = target: T1, MAP kinase p38 (Homo sapiens); assay: Inhibition of p38 MAPK phosphorylation in crohn's disease patient isolated ISEMF at 1 uM after 4 hrs by western blotting analysis; how it was run: as §4
# Fibroblast growth factor receptor 1 (Homo sapiens), sequence (P11362 22-822 limits assumed): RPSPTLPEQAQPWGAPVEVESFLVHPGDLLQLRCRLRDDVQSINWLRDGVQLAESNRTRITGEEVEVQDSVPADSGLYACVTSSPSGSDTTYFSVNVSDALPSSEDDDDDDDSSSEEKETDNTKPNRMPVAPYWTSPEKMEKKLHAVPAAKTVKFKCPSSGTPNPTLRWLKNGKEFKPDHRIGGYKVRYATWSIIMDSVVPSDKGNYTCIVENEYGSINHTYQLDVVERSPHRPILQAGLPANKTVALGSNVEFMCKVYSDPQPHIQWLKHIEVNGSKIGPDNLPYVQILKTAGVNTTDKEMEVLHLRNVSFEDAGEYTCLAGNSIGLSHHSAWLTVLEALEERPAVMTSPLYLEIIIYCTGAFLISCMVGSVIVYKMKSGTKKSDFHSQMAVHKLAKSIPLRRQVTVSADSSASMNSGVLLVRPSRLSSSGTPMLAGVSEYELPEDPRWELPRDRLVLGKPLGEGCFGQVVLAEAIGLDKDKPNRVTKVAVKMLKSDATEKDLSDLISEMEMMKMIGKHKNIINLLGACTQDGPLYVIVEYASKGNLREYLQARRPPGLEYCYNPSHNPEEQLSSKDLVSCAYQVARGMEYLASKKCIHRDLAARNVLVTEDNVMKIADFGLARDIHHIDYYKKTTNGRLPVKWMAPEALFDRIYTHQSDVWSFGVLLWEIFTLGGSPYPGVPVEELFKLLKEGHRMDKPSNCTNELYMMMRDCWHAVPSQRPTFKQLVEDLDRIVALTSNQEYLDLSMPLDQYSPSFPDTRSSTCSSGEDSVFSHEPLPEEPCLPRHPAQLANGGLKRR
# Vascular endothelial growth factor receptor 2 (Homo sapiens), sequence (P35968 whole entry): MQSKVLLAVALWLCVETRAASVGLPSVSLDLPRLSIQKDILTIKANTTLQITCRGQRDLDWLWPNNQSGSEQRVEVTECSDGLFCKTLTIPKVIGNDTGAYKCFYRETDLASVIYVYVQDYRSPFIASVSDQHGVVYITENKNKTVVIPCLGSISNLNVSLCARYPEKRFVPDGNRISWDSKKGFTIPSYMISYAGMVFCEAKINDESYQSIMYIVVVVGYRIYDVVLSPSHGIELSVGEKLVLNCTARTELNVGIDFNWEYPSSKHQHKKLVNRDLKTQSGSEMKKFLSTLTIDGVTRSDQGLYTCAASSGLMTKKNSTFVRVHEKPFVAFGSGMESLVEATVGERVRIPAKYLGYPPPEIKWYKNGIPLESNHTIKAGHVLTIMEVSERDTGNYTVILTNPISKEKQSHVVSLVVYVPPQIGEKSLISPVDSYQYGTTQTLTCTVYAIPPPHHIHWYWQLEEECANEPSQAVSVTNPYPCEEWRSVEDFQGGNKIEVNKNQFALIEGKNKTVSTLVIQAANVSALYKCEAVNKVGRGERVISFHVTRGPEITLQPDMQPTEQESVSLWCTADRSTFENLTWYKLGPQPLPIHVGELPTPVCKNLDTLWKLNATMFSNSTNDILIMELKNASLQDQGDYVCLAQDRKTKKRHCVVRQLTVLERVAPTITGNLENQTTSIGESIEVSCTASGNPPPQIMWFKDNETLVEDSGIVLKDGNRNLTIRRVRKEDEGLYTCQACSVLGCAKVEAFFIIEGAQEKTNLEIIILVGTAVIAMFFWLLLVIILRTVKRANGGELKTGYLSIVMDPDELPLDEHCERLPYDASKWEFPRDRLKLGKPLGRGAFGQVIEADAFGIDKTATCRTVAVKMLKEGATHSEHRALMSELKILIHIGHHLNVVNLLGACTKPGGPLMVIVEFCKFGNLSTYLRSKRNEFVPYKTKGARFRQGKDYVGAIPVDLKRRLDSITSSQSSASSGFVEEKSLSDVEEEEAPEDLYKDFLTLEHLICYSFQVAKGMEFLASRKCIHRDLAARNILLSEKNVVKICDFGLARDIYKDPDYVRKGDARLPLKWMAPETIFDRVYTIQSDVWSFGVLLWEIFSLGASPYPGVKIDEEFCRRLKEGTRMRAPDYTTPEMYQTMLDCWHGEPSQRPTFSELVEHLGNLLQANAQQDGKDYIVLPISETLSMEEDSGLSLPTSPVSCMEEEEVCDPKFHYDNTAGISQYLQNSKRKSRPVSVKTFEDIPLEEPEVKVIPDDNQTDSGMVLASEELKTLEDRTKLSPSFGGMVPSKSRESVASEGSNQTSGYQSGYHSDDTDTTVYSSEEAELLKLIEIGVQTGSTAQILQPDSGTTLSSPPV
# Proto-oncogene tyrosine-protein kinase Src (Homo sapiens), sequence (P12931 2-536 limits assumed): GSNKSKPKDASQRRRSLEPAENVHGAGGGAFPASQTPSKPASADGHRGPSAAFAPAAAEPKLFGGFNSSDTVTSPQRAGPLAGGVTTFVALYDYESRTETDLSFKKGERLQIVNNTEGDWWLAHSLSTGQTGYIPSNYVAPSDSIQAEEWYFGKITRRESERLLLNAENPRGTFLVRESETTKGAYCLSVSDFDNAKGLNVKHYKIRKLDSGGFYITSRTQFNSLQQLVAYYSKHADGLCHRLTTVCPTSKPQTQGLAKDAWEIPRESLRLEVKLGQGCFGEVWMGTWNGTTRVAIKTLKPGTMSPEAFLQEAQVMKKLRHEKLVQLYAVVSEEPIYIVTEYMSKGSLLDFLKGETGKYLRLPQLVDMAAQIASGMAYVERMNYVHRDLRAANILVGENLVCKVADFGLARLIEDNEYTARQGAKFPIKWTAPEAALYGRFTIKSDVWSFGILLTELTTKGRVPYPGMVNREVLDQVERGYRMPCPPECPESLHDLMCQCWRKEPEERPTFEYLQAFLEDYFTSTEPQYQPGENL
# Platelet-derived growth factor receptor beta (Homo sapiens), sequence (P09619 whole entry): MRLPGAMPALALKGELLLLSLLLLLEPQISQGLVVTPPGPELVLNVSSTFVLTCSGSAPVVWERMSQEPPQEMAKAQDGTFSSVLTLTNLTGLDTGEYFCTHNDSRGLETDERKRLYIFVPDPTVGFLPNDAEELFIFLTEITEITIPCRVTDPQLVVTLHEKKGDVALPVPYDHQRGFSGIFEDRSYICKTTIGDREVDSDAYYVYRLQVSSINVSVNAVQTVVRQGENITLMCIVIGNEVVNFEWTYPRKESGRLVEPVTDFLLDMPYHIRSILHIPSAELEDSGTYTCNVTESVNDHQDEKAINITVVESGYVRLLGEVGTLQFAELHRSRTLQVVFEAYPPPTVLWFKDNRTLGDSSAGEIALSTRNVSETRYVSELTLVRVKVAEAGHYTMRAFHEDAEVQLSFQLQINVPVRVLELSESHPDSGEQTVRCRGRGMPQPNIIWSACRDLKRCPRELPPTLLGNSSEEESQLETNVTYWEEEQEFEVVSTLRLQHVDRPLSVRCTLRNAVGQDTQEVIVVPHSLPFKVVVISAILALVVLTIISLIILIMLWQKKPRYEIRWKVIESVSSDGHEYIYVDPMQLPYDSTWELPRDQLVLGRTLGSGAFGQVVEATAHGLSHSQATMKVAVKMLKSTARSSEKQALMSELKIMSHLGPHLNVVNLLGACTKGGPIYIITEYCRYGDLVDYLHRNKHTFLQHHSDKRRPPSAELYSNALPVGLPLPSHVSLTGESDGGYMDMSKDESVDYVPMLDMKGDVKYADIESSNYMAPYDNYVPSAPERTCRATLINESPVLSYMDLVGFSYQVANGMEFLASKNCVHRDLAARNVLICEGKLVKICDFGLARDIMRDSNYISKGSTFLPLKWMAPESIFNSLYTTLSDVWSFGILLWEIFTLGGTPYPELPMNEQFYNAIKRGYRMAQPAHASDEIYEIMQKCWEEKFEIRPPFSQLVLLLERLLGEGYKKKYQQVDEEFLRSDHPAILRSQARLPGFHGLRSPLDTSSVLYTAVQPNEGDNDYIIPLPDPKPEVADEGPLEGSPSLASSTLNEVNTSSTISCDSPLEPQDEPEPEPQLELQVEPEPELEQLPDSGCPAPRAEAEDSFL
# Tyrosine-protein kinase ABL1 (Homo sapiens), sequence (P00519 whole entry): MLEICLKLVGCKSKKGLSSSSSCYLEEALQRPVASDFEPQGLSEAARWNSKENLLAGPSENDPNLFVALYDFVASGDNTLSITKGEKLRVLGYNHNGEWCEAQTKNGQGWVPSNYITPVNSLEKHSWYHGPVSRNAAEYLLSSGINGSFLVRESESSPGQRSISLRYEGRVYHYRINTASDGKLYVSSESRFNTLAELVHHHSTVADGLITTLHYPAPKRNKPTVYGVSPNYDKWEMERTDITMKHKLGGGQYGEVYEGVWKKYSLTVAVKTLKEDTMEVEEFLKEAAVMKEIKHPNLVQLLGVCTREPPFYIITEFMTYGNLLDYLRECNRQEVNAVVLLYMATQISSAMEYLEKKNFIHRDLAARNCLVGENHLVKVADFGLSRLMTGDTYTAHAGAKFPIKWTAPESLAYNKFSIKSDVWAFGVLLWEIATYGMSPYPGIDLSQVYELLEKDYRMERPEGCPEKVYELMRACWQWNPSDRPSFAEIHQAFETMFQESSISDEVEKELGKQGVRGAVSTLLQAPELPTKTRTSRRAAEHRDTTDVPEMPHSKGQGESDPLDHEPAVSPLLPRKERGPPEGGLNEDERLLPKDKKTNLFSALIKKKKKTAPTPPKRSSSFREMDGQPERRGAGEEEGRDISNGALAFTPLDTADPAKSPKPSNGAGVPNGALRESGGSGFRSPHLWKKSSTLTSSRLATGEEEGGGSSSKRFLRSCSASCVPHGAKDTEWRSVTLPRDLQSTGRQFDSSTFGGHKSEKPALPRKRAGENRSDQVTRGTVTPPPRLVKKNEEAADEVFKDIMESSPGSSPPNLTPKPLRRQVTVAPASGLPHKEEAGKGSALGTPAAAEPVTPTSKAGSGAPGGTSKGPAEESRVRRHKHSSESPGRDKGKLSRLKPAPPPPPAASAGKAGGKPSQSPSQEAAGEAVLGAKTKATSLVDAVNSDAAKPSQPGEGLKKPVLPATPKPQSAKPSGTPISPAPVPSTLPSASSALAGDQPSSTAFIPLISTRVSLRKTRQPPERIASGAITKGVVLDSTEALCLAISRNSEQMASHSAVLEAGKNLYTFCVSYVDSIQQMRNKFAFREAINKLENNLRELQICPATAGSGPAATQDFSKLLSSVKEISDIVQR
compound,measurement,setting,value
COc1cc2ncn(Cc3cccc(Br)c3)c(=O)c2cc1OC,inhibition,[1],31%
same,inhibition,[2],11%
same,inhibition,[3],0%
same,inhibition,[4],0%
same,inhibition,[5],22%
same,inhibition,[6],18%
same,inhibition,[7],15%
same,Activity,[8],inactive
same,Activity,[9],inactive
same,Activity,[10],inactive
same,Activity,[11],inactive
same,Activity,[12],inactive
same,Activity,[13],inactive
same,Activity,[14],inactive
same,Activity,[15],inactive
same,Activity,[16],inactive
same,Activity,[17],Non-toxic
same,Activity,[18],Non-toxic
same,Activity,[19],Non-toxic
COc1cc2ncn(Cc3cccnc3Br)c(=O)c2cc1OC,inhibition,[1],24%
same,inhibition,[2],13%
same,inhibition,[3],0%
same,inhibition,[4],3%
same,inhibition,[5],37%
same,inhibition,[6],30%
same,inhibition,[7],25%
same,Activity,[11],Active
same,Activity,[12],inactive
same,Activity,[13],Active
same,Activity,[14],Active
same,Activity,[15],inactive
same,Activity,[16],Active
same,Activity,[20],Active
same,Activity,[21],Active
same,Activity,[22],Active
same,Activity,[17],Non-toxic
same,Activity,[18],Non-toxic
same,Activity,[19],Non-toxic
same,inhibition,[23],Active
same,inhibition,[24],Active
O=C(Cn1cnc2cc3c(cc2c1=O)OCCO3)c1cccc(Br)c1,inhibition,[1],36%
same,inhibition,[2],18%
same,inhibition,[3],0%
same,inhibition,[4],0%
same,inhibition,[5],4%
same,inhibition,[6],2%
same,inhibition,[7],35%
same,Activity,[8],Active
same,Activity,[9],Active
same,Activity,[10],Active
same,Activity,[17],Non-toxic
same,Activity,[18],Non-toxic
same,Activity,[19],Non-toxic
same,inhibition,[23],Active
same,inhibition,[24],Active
O=c1c2cc3c(cc2ncn1Cc1ccc(Br)cc1)OCO3,inhibition,[1],27%
same,inhibition,[2],1%
same,inhibition,[3],0%
same,inhibition,[4],0%
same,inhibition,[5],45%
same,inhibition,[6],17%
same,inhibition,[7],7%
same,Activity,[8],inactive
same,Activity,[9],inactive
same,Activity,[10],inactive
same,Activity,[11],inactive
same,Activity,[12],inactive
same,Activity,[13],inactive
same,Activity,[14],inactive
same,Activity,[15],inactive
same,Activity,[16],inactive
same,Activity,[20],Active
same,Activity,[21],Active
same,Activity,[22],Active
same,Activity,[17],Non-toxic
same,Activity,[18],Non-toxic
same,Activity,[19],Non-toxic
O=c1c2cc3c(cc2ncn1CC(O)c1cccc(Cl)c1)OCCO3 (centres undefined),inhibition,[1],26%
same,inhibition,[2],5%
same,inhibition,[3],1%
same,inhibition,[4],0%
same,inhibition,[5],0%
same,inhibition,[6],1%
same,inhibition,[7],0%
same,Activity,[8],inactive
same,Activity,[9],inactive
same,Activity,[10],inactive
same,Activity,[11],inactive
same,Activity,[12],inactive
same,Activity,[13],inactive
same,Activity,[14],inactive
same,Activity,[15],inactive
same,Activity,[16],inactive
same,Activity,[17],Non-toxic
same,Activity,[18],Non-toxic
same,Activity,[19],Non-toxic
COc1cc2ncn(CC(O)c3ccc(Br)cc3)c(=O)c2cc1OC (centres undefined),inhibition,[1],44%
same,inhibition,[2],8%
same,inhibition,[3],0%
same,inhibition,[4],0%
same,inhibition,[5],0%
same,inhibition,[6],33%
same,inhibition,[7],5%
same,Activity,[8],Active
same,Activity,[9],Active
same,Activity,[10],Active
same,Activity,[20],Active
same,Activity,[21],Active
same,Activity,[22],Active
same,Activity,[17],Non-toxic
same,Activity,[18],Non-toxic
same,Activity,[19],Non-toxic
same,inhibition,[23],Active
same,inhibition,[24],Active
